Assay results as given in ChEMBL document CHEMBL4145631, “Riluzole-Triazole Hybrids as Novel Chemical Probes for Neuroprotection in Amyotrophic Lateral Sclerosis” (ACS Med Chem Lett, 2018).
Active and inactive are the calls of the source. No rule for the calls is given here.

Experiments:
Cortical neurone [1] = experiment: Neuroprotective activity against kainate-induced cell death in mouse primary cortical neurons by cell counting method; type: functional, cell-based
Cortical neurone [2] = experiment: Neuroprotective activity against kainate-induced cell damage in mouse primary cortical neurons assessed as reduction in kainate-induced neurofilament loss by measuring increase in MAPK level at 1 uM pretreated followed by kainate challenge measured after 18 hrs by fluorescence assay; type: functional, cell-based; conditions: in the assay text read “MAP2” for “MAPK”
In short: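 Mouse primary cortical neurons cultured as previously described; dendritic processes stained with anti-MAP2 antibody. Cell-profile perimeter measured by image analysis, each condition normalized to kainate-only.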

Cortical neurone [3] = experiment: Neuroprotective activity against kainate-induced cell death in mouse primary cortical neurons by caspase activation method; type: functional, cell-based
Mus musculus [4] = species on record: Mus musculus; experiment: Neuroprotective activity against kainate-induced cell death in mouse primary motor neurons by MTT assay; type: functional
Mus musculus [5] = species on record: Mus musculus; experiment: Neuroprotective activity against kainate-induced cell death in mouse primary motor neurons by caspase activation method; type: functional
Cortical neurone [6] = experiment: Neuroprotective activity against kainate-induced cell death in mouse primary cortical neurons by MTT assay; type: functional, cell-based
Mus musculus [7] = species on record: Mus musculus; experiment: Neuroprotective activity against kainate-induced cell death in mouse primary motor neurons by cell counting method; type: functional
Cortical neurone [8] = experiment: Neuroprotective activity against kainate-induced cell damage in mouse primary cortical neurons assessed as reversal of kainate-induced reduction in calcium flux by fura-2-AM dye based fluorescence assay; type: functional
In short: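 Mouse primary cortical neurons loaded with fura-2AM for 45 min, washed, then depolarized with 10 mM KCl to drive Ca2+ entry through voltage-gated calcium channels. Flux read on a plate-based system.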

SMILES | Activity (Cortical neurone [1]) | Activity (Cortical neurone [2]) | Activity (Cortical neurone [3]) | Activity (Mus musculus [4]) | Activity (Mus musculus [5]) | Activity (Cortical neurone [6]) | Activity (Mus musculus [7]) | Activity (Cortical neurone [8])
CCCc1cn(CCn2c(=N)sc3cc(OC(F)(F)F)ccc32)nn1 | inactive | inactive | inactive | inactive | inactive | inactive | inactive | Active
N=c1sc2cc(OC(F)(F)F)ccc2n1CCn1cc(-c2ccsc2)nn1 | inactive | inactive | inactive | inactive | inactive | inactive | inactive | Active
N=c1sc2cc(OC(F)(F)F)ccc2n1CCn1cc(CCc2ccccc2)nn1 | inactive | inactive | inactive | inactive | inactive | inactive | inactive | Active
N=c1sc2cc(OC(F)(F)F)ccc2n1CCn1cc(C2CC2)nn1 | inactive | inactive | inactive | inactive | inactive | inactive | inactive | Active
N=c1sc2cc(OC(F)(F)F)ccc2n1CCn1cc(-c2ccc(C(=O)O)cc2)nn1 | inactive | Active | inactive | inactive | inactive | inactive | inactive | Active
N=c1sc2cc(OC(F)(F)F)ccc2n1CCn1cc(-c2ccc([N+](=O)[O-])cc2)nn1 | inactive | inactive | inactive | inactive | inactive | inactive | inactive | Active
Cc1cccc(-c2cn(CCn3c(=N)sc4cc(OC(F)(F)F)ccc43)nn2)c1 | inactive | inactive | inactive | inactive | inactive | inactive | inactive | Active
COc1ccccc1-c1cn(CCn2c(=N)sc3cc(OC(F)(F)F)ccc32)nn1 | inactive | inactive | inactive | inactive | inactive | inactive | inactive | Active
N=c1sc2cc(OC(F)(F)F)ccc2n1CCn1cc(-c2ccccc2C(F)(F)F)nn1 | inactive | inactive | inactive | inactive | inactive | inactive | inactive | Active
N=c1sc2cc(OC(F)(F)F)ccc2n1CCn1cc(-c2cc(C(F)(F)F)cc(C(F)(F)F)c2)nn1 | inactive | inactive | inactive | inactive | inactive | inactive | inactive | Active
N=c1sc2cc(OC(F)(F)F)ccc2n1CCn1cc(-c2cccc(Cl)c2)nn1 | inactive | inactive | inactive | inactive | inactive | inactive | inactive | Active
N=c1sc2cc(OC(F)(F)F)ccc2n1CCn1cc(-c2ccc(C(F)(F)F)cc2)nn1 | inactive | inactive | inactive | inactive | inactive | inactive | inactive | Active
N=c1sc2cc(OC(F)(F)F)ccc2n1CCn1cc(-c2cccc(F)c2)nn1 | inactive | inactive | inactive | inactive | inactive | inactive | inactive | Active
N=c1sc2cc(OC(F)(F)F)ccc2n1CCn1cc(-c2cc(F)c(F)c(F)c2)nn1 | inactive | inactive | inactive | inactive | inactive | inactive | inactive | Active
